Screens as filed in PubChem.
Shown are actives, neighbours in structure and some others; about 4.9% of the full set was active somewhere.
RAM network inh = yeast RAM network inhibition; S. cerevisiae dse1pr::URA3 reporter, 5-FOA growth OD615, 2 d; analog-sensitive cbk1-as2 kinase mutant strain; inhibition, % at 50 µM; 1.8% of 190,000 active;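 active means inhibition above a set limit, 3 SD over mean compound inhibition, cut at about 8.4% in these data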;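 further: 0% = DMSO-only wells with no growth and 100% = 10 µM 1-NA-PP1 full growth; inhibition rescues growth on 5-FOA so higher OD means more RAM inhibition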
NPY Y1 blocker = NPY-Y1 (human) receptor antagonism | P25929 | HEK293-CNG Y1 cells, membrane potential fluorescence; NPY at EC95, then isoproterenol | inhibition, % at 3.6 µM | 1% of 200,000 active | AID 1040;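 active means inhibition above the campaign mean inhibition of all tested compounds plus 3 SD, cut at about 20% in these data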;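 further: 0% = DMSO wells given NPY plus isoproterenol and 100% = isoproterenol alone without NPY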
Target sequence (P25929 whole entry, looked up): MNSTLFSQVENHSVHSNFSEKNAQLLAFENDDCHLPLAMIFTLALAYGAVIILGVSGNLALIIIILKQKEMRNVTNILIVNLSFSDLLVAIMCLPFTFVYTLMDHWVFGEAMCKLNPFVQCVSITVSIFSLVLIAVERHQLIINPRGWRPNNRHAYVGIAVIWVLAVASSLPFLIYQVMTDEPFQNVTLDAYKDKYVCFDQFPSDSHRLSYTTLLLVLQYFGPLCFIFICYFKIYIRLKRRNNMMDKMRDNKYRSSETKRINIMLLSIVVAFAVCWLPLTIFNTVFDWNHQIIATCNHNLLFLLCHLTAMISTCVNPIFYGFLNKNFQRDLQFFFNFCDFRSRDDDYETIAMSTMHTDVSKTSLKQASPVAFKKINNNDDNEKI
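Material: HEK293 cells co-expressing NPY Y1 receptor and cyclic-nucleotide gated channel. Timing: compound incubation 1 h at room temperature, readout 45 min post-stimulation. Signal: fluorescence, membrane potential probe.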
NPY2 pot ag = potentiators or agonists of human neuropeptide Y receptor Y2; 0.45% of 220,000 active; cells expressing NPY-Y2, potentiator/agonist read-out; P49146; activation, % at 3.6 µM; in the data active means activation above about 27%;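 further: cells stimulated with NPY near EC25 plus isoproterenol at EC100; 0% = vehicle plus submaximal agonist and 100% = vehicle plus saturating agonist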
Target sequence (P49146 whole entry, looked up): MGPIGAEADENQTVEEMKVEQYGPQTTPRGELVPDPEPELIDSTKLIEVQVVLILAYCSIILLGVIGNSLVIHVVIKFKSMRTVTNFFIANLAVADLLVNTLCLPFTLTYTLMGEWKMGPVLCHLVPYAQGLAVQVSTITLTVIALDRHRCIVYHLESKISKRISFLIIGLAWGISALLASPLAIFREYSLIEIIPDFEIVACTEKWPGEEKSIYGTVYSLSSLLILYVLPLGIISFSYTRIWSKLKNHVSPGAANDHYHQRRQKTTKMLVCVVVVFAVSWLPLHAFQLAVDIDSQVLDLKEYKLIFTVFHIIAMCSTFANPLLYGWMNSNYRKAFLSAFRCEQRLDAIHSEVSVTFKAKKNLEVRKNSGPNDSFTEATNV
NPY-Y1 PAM-ag = human NPY-Y1 potentiation or agonism, primary screen | P25929 | NPY-Y1 expressing cells, potentiator/agonist activation | activation, % at 3.6 µM | 0.37% of 220,000 active | AID 1304; in the data active means activation above about 33%, passing the limit was not always enough;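 further: cells stimulated with NPY at EC10 then isoproterenol at EC100; 0% = low agonist plus stimulus and 100% = saturating agonist plus stimulus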
NPY-Y2 antag = blocks the human neuropeptide Y Y2 receptor. P49146. NPY-Y2 expressing cells, antagonist mode. inhibition, % at 2.7 µM. 0.99% of 140,000 active. AID 793; in the data active means inhibition above about 17%;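 further: 0% = vehicle with agonist challenge and 100% = reference antagonist with challenge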
WT yeast gro inh = growth inhibition of WT yeast, mitochondrial fusion screen; mitochondrial fusion phenotypic screen, WT strain; inhibition, % at 10 µM; 2.1% of 190,000 active; AID 1362; in the data active means inhibition above about 58%; tested in S. cerevisiae
NPY1 antag ctr = counter-screen for NPY-Y2 antagonists: human NPY-Y1 antagonism; shares compounds with NPY-Y2 antag; cell-based NPY-Y1 antagonism counterscreen; inhibition, % at 3.6 µM; 19% of 710 active; AID 1256; in the data active means inhibition above about 20%;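 further: cells challenged with NPY then isoproterenol with cAMP sensed through a CNG channel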
NPY2 antag conf = confirmation of human neuropeptide Y receptor Y2 antagonists; inhibition, % at 2.8 µM; AID 1257; shares compounds with NPY-Y2 antag; HEK293 NPY-Y2 CNG channel, membrane potential fluorescence; 32% of 710 active;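 active means mean inhibition of triplicate wells above the hit cutoff set in the primary screen, cut at about 17% in these data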;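 further: 0% = DMSO with NPY challenge and 100% = BIIE0246 high control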
RAM 5-FOA = RAM network inhibition, efflux-deficient strain; shares compounds with RAM network inh; S. cerevisiae efflux-deficient reporter strain, 5-FOA growth OD615, 2 days; max inhibition, %; 1,200 tested, under 10 active; AID 1305; call rule not given here;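 further: plate controls were vehicle for no effect and reference inhibitor for full effect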
The depositor's hits bear a star; . = no result given.

SMILES | RAM network inh | NPY Y1 blocker | NPY2 pot ag | NPY-Y1 PAM-ag | NPY-Y2 antag | WT yeast gro inh | others
OC(COCc1ccc(Cl)cc1)CN1CC=C(c2ccccc2)CC1 (stereo not drawn) | -0.3 | 9.0 | -9.3 | -19.0 | 18.7* | 50.6 | NPY1 antag ctr=8.1;NPY2 antag conf=10.9
CC(C)(C)C(O)C(Oc1ccc(Cl)cc1)n1cncn1 (stereo not drawn) | -0.9 | -3.4 | -9.8 | 6.4 | 1.9 | -60.5
O=[N+]([O-])c1ccc(N2CCNCC2)c2ncccc12 | 0.9 | -7.8 | 46.5* | 74.1* | 0.3 | 5.0
CCCCCCn1c(N)c(C(=O)NCCN2CCOCC2)c2nc3ccccc3nc21 | -0.4 | 6.0 | 10.3 | -32.7 | 4.4 | 85.7*
COc1ccccc1OP(=O)(Nc1cccnc1)Oc1ccccc1OC | 1.7 | 1.5 | -2.8 | -20.6 | 4.3 | -2.3
O=c1cc(CN2CC=C(c3ccccc3)CC2)c2c(ccc3ccccc32)o1 | 1.0 | -7.0 | 63.6* | 69.7* | 5.4 | 8.2
FC(F)(F)c1ccc2c(c1)nnn2C1CCN(Cc2nnnn2Cc2ccccc2)CC1 | 0.8 | 1.2 | 23.9 | 3.9 | 1.0 | 11.4
CC(C)OCCCNC(=O)c1c(N)n(CC2CCCO2)c2nc3ccccc3nc12 (stereo not drawn) | -0.9 | 25.1* | -0.2 | 5.0 | 22.8* | 3.4
CCn1nc(/C=C/c2ccccc2)nc2c(=O)n(C)c(=O)nc1-2 | -1.8 | -0.3 | -13.7 | -5.8 | . | 90.0*
CN(C)c1ccc(/C=C/c2cc[n+](C)c3ccccc23)cc1 | 0.9 | 0.9 | 1.8 | 13.2 | . | 77.8*
CC(C)COP(=O)(OCC(C)C)C(O)c1cccnc1 (stereo not drawn) | 1.0 | -5.0 | -3.4 | -20.2 | 0.0 | 1.5
Cc1sc2ncn(CC(=O)N3CCC4(CC3)OCCO4)c(=O)c2c1C | 1.1 | -1.8 | -0.8 | -3.4 | -0.1 | -0.6
Cc1ccc(N)c(C(=O)c2ccccc2)c1 | -0.4 | -9.1 | 103.5* | 97.8* | 2.8 | -4.4
CCOC(=O)c1c(-n2c(C)cc(C=C3C(=O)NC(=S)NC3=O)c2C)sc2c1CCCC2 | 11.0* | 0.0 | 7.7 | 21.4 | 5.1 | 77.6*
CCOP(=O)(OCC)C(NC(=O)c1ccccc1)=C(Cl)Cl | -0.7 | -1.2 | 1.2 | 16.2 | 1.4 | 5.8
CCCCOc1nc2ccccc2c(=O)n1-c1ccccc1 | -0.9 | 5.8 | -2.4 | -14.4 | 17.1* | -5.9 | NPY1 antag ctr=5.0;NPY2 antag conf=18.1*
CCN(CC)S(=O)(=O)c1ccc(NN=C(C#N)C#N)cc1 | 6.1 | 0.9 | 15.2 | 24.7 | 1.9 | 21.3
CN1C(=O)C(=Cc2ccc(SC3CCCCC3)o2)C(=O)N(C)C1=O | 4.4 | -3.0 | 0.1 | -11.2 | . | 5.3
N#CC(C#N)=NNc1ccc(-n2ccc(C(F)(F)F)n2)cc1 | . | . | 68.5* | 55.4* | . | .
Nc1ccncc1 | 1.0 | -0.9 | -1.5 | -0.4 | -1.6 | 1.2
O=C(O)c1cccc2c1NC(C(=O)O)C1CC(Sc3ccccc3[N+](=O)[O-])C(Cl)C21 (stereo not drawn) | 15.2* | 7.2 | 0.1 | -3.8 | 0.3 | 7.6 | RAM 5-FOA=6.8
COC(=O)c1ccc(C(C(=O)NC2CCCCC2)N(CCN2CCOCC2)C(=O)Cc2cccs2)cc1 (stereo not drawn) | 2.1 | 2.4 | -5.7 | 10.0 | . | 14.3
COc1ccc(C2CN(C)CC2C(=O)c2ccc(F)cc2)cc1Cl (stereo not drawn) | 0.4 | 9.4 | -5.1 | -16.4 | . | 9.4
CCC[N+]12CCC(CC1)C(=C(c1ccccc1)c1ccccc1)C2 | 2.5 | 12.2 | 1.8 | 10.3 | 3.5 | 8.8
CC(O)(CS(=O)(=O)c1ccccc1)C(=O)Nc1ccc(C(F)(F)F)cc1 (stereo not drawn) | -0.1 | 1.9 | -0.7 | 31.2 | -0.7 | -0.4
SMILES | RAM network inh | NPY Y1 blocker | NPY2 pot ag | NPY-Y1 PAM-ag | NPY-Y2 antag | WT yeast gro inh | others
O=C(COC(=O)c1ccc(O)cc1)Nc1ccc(Cl)cc1C(=O)c1ccccc1 | 6.3 | 17.4 | -6.7 | -44.5 | 19.3* | 76.5* | NPY1 antag ctr=12.4;NPY2 antag conf=9.2
CCCC[N+]12CCC(CC1)C(=C(c1ccccc1)c1ccccc1)C2 | 0.6 | 18.2 | -8.6 | -8.5 | 23.2* | 1.6 | NPY1 antag ctr=12.2;NPY2 antag conf=10.9
Brc1ccc2c(c1)C(OC1CN3CCC1CC3)c1ccccc1CS2 (stereo not drawn) | 0.0 | 12.5 | 13.9 | -11.9 | 11.4 | 82.1*
CC12CCC3C(CC=C4CC(O)CCC43C)C1C/C(=C\c1ccccc1F)C2=O (stereo not drawn) | 3.6 | 3.0 | -8.2 | -5.3 | 5.4 | 65.0*
N[C@@H](Cc1c[nH]c2ccccc12)c1nnc(SCc2ccccc2)o1 | 4.3 | 7.7 | -18.5 | -13.9 | 5.4 | 9.8
COc1cccc(NP(=O)(Oc2ccc(Cl)cc2)Oc2ccc(Cl)cc2)c1 | 15.3* | 2.0 | 5.2 | 17.0 | 15.2 | 63.4* | RAM 5-FOA=5.1
Fc1ccc(Cn2nnnc2C(c2ccc(Cl)cc2)N2CC=C(c3ccc(F)cc3)CC2)cc1 (stereo not drawn) | 10.2* | 7.1 | 3.9 | -13.0 | 2.8 | 28.5
CN1CCN(c2ccc([N+](=O)[O-])c3cccnc23)CC1 | 2.1 | 2.8 | -10.7 | -22.2 | 3.7 | -2.1
Cc1cc(C)cc(N2C(=O)NC(=O)/C(=C\c3cccn3-c3ccccc3)C2=O)c1 | 9.8* | -5.4 | 13.1 | 8.5 | 1.3 | -1.7
CN1CCN(Cc2cc(C(C)(C)C)c(O)c(C(C)(C)C)c2)CC1 | 0.6 | -0.4 | 50.5* | 77.4* | 6.1 | 1.9
N[C@@H](Cc1c[nH]c2ccccc12)c1nnc(SCc2ccc(Cl)cc2)o1 | -0.9 | 8.2 | -20.8 | -11.1 | 10.1 | 61.6*
O=C(/C=C/C=C/c1ccccc1)CC1(O)C(=O)Nc2ccccc21 (stereo not drawn) | 1.9 | 1.6 | -3.8 | -8.0 | . | -3.1
Cc1cc(/C=C2\C(=O)NC(=O)N(c3ccc(Br)cc3)C2=O)c(C)n1C | 10.7* | -6.6 | -10.9 | 1.9 | . | 2.4
c1ccc2c(c1)CSc1ccccc1C2C1=NCCN1 (stereo not drawn) | -0.2 | 3.9 | -11.2 | -6.8 | 3.8 | 1.8
CC(C)n1c(O)c(C=NCc2ccccc2)c(=O)[nH]c1=S | . | . | 3.9 | 2.9 | . | .
Fc1cccc(F)c1-c1nc(-c2ccc(Cl)cc2)no1 | . | . | 9.2 | 6.0 | . | .
CC(=O)c1ccc2c(c1)C1C(Cl)C(Sc3ccccc3[N+](=O)[O-])CC1C(C(=O)O)N2 (stereo not drawn) | 10.8* | -4.1 | 2.0 | -0.4 | 1.2 | 4.7
COc1nc2ccccc2c(=O)n1-c1ccc(C)cc1 | 1.6 | 0.0 | 0.9 | -14.7 | 2.3 | -4.2
